Results on four molecules are retold here after ChEMBL document CHEMBL3576820, “Discovery of benzimidazole oxazolidinediones as novel and selective nonsteroidal mineralocorticoid receptor antagonists” (ACS Med Chem Lett, 2015).

For orientation: IC50 means the point on the concentration scale where inhibition reaches its midpoint. As a reminder, the fraction unbound is free concentration divided by total concentration. Higher therefore signals much free substance. Broadly, the bioavailability is dose-corrected exposure relative to a reference, in per cent.

The target of one data set is T1, Estrogen receptor (Homo sapiens, UniProt P03372).
T1 sequence (P03372 whole entry): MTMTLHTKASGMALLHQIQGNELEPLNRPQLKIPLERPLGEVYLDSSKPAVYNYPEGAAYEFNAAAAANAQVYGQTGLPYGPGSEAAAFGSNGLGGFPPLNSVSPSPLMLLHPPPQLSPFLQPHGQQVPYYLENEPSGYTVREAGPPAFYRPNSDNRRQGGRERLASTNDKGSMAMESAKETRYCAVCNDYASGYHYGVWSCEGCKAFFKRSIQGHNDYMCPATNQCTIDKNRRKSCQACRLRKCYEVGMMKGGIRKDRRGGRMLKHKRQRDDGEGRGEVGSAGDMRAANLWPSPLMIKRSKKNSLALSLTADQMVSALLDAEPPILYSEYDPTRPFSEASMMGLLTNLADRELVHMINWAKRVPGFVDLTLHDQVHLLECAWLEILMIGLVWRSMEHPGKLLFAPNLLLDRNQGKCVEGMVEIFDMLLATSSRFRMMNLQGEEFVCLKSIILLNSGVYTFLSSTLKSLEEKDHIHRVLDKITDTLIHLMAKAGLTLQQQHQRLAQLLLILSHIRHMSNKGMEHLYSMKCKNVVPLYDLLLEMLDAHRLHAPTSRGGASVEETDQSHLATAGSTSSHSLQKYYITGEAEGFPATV
As to the kind of experiment: Antagonist activity at human estrogen receptor alpha expressed in CHOK1 cells assessed as inhibition of beta-estradiol-induced protein interaction with steroid receptor co-activator peptide after overnight incubation by beta-galactosidase reporter gene assay. It counts as cell-based, CHO-K1.
Conditions: not given
For orientation: Reporter assays use an easily measured gene product as a stand-in for the process of interest.
Turning to `C[C@H](c1ccc(F)cc1)N1C(=O)O[C@](Cc2ccccc2)(c2nc3c(NS(C)(=O)=O)cccc3[nH]2)C1=O`, the 50% inhibitory concentration (IC50) is above 20 µM.

Take `C[C@H](c1ccc(F)cc1)N1C(=O)O[C@](Cc2ccccc2)(c2nc3cc(Cl)ccc3[nH]2)C1=O`: the IC50 worked out at 3.3 µM.

Regarding `Cc1nocc1-c1ccc2[nH]c([C@@]3(Cc4ccccc4)OC(=O)N([C@H](C)c4ccc(F)cc4)C3=O)nc2c1`, the concentration for half-maximal inhibition (IC50) was determined as 4.9 µM.

In the case of `C[C@H](c1ccc(F)cc1)N1C(=O)O[C@](Cc2ccccc2)(c2nc3cc(NS(C)(=O)=O)ccc3[nH]2)C1=O`, the IC50 amounted to 17 µM.

Tested on in a further data set: not listed separately
Kind of data set: Metabolic stability in rat liver microsomes assessed as compound remaining at 1 uM after 0.5 hrs. Particulars: read-out: Stability. It counts as ADME. A general note: Liver microsomes are vesicles of endoplasmic reticulum, rich in cytochrome P450 enzymes.
On to `C[C@H](c1ccc(F)cc1)N1C(=O)O[C@](Cc2ccccc2)(c2nc3c(NS(C)(=O)=O)cccc3[nH]2)C1=O`, for which the remaining at 0.5 h, 1 µM turned out to be 44%.

As to `C[C@H](c1ccc(F)cc1)N1C(=O)O[C@](Cc2ccccc2)(c2nc3cc(Cl)ccc3[nH]2)C1=O`, the remaining at 0.5 h, 1 µM turned out to be 14%.

Regarding `Cc1nocc1-c1ccc2[nH]c([C@@]3(Cc4ccccc4)OC(=O)N([C@H](C)c4ccc(F)cc4)C3=O)nc2c1`, the remaining at 0.5 h, 1 µM stood at 54%.

With `C[C@H](c1ccc(F)cc1)N1C(=O)O[C@](Cc2ccccc2)(c2nc3cc(NS(C)(=O)=O)ccc3[nH]2)C1=O`, the remaining at 0.5 h, 1 µM amounted to 80%.

For another data set, the target named is T2, Mineralocorticoid receptor (Homo sapiens, UniProt P08235).
T2 sequence (P08235 whole entry): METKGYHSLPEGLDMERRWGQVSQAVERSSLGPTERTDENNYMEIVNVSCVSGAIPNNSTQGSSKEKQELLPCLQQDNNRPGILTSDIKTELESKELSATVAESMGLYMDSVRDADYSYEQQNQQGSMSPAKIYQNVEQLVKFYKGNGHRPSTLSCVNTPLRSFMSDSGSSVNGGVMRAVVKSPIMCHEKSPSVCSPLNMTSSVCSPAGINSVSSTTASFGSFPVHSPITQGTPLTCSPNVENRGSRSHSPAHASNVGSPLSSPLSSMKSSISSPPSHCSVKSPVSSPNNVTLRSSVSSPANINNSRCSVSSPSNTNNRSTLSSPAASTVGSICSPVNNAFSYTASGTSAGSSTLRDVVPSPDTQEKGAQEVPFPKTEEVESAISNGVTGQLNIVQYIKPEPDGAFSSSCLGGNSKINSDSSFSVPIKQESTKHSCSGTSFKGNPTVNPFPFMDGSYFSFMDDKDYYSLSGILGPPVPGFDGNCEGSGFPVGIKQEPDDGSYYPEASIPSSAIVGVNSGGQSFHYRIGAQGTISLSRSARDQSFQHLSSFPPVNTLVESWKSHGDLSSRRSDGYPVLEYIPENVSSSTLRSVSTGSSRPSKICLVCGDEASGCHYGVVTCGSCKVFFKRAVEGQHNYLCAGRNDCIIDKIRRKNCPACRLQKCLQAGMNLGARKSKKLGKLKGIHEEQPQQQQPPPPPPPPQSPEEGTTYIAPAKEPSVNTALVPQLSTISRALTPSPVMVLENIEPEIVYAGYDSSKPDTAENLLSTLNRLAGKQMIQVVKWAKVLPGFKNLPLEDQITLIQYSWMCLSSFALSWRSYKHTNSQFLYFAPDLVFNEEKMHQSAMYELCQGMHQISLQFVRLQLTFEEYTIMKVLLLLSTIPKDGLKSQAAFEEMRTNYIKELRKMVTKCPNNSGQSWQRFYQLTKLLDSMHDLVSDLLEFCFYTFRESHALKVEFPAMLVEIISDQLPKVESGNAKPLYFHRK
As to the kind of experiment: Antagonist activity at human mineralocorticoid receptor overexpressed in CHOK1 cells assessed as inhibition of aldosterone-induced protein interaction with coactivator peptide after 6 hrs by luminescence assay. It counts as cell-based, CHO-K1.
Conditions: not given
For `C[C@H](c1ccc(F)cc1)N1C(=O)O[C@](Cc2ccccc2)(c2nc3c(NS(C)(=O)=O)cccc3[nH]2)C1=O`, the IC50 was found to be 0.21 µM.

As for `C[C@H](c1ccc(F)cc1)N1C(=O)O[C@](Cc2ccccc2)(c2nc3cc(Cl)ccc3[nH]2)C1=O`, the half-maximal inhibitory concentration (IC50) worked out at 0.16 µM.

For `Cc1nocc1-c1ccc2[nH]c([C@@]3(Cc4ccccc4)OC(=O)N([C@H](C)c4ccc(F)cc4)C3=O)nc2c1`, the IC50 stood at 0.039 µM.

As to `C[C@H](c1ccc(F)cc1)N1C(=O)O[C@](Cc2ccccc2)(c2nc3cc(NS(C)(=O)=O)ccc3[nH]2)C1=O`, the IC50 came out at 0.22 µM.

Tested on in the next data set: not listed separately
Kind of data set: Fraction unbound in 10% rat plasma. It counts as ADME, cell-free. The following applies: 10% plasma. In outline:
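Free fraction measured in the presence of 10% plasma (human or rat), taken as correlating with the free fraction in whole plasma.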
Regarding `C[C@H](c1ccc(F)cc1)N1C(=O)O[C@](Cc2ccccc2)(c2nc3c(NS(C)(=O)=O)cccc3[nH]2)C1=O`, the unbound share (fraction unbound) came out at 0.064.

Molecule `C[C@H](c1ccc(F)cc1)N1C(=O)O[C@](Cc2ccccc2)(c2nc3cc(Cl)ccc3[nH]2)C1=O` had a free fraction (fraction unbound) of 0.01.

Regarding `C[C@H](c1ccc(F)cc1)N1C(=O)O[C@](Cc2ccccc2)(c2nc3cc(NS(C)(=O)=O)ccc3[nH]2)C1=O`, the fraction unbound was found to be 0.064.

The target in another data set is T3, Androgen receptor (Homo sapiens, UniProt P10275).
T3 sequence (P10275 whole entry): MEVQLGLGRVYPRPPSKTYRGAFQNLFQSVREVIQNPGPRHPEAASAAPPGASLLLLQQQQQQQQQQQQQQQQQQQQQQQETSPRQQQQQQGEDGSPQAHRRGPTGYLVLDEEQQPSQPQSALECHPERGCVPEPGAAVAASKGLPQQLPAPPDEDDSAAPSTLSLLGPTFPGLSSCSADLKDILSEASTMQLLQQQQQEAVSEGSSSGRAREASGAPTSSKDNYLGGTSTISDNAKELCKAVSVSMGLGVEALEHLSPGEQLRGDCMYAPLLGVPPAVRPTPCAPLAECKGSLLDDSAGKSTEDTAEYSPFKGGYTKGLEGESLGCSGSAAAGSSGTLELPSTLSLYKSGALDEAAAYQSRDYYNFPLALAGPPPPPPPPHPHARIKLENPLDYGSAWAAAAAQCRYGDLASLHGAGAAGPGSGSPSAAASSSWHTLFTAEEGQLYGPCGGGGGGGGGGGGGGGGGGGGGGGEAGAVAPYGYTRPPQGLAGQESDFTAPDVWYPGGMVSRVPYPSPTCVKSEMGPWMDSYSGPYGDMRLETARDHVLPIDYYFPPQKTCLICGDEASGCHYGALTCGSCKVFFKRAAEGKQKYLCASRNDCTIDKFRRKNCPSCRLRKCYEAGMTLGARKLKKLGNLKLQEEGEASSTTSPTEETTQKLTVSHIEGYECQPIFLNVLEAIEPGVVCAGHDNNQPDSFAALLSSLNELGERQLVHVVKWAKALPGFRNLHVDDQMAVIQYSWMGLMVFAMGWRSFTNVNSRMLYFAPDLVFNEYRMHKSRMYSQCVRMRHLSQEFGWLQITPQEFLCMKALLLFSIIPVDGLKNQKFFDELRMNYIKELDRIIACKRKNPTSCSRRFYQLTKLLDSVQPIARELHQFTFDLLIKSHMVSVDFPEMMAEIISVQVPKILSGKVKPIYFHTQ
As to the kind of experiment: Antagonist activity at human androgen receptor expressed in CHOK1 cells assessed as inhibition of D(-)-norgestrel-induced protein interaction with steroid receptor co-activator peptide after 24 hrs by beta-galactosidase reporter gene assay. It is filed as cell-based, CHO-K1.
Conditions: not given
`C[C@H](c1ccc(F)cc1)N1C(=O)O[C@](Cc2ccccc2)(c2nc3c(NS(C)(=O)=O)cccc3[nH]2)C1=O`: the IC50 was 11 µM.

`C[C@H](c1ccc(F)cc1)N1C(=O)O[C@](Cc2ccccc2)(c2nc3cc(Cl)ccc3[nH]2)C1=O`: the IC50 was 3.1 µM.

As for `Cc1nocc1-c1ccc2[nH]c([C@@]3(Cc4ccccc4)OC(=O)N([C@H](C)c4ccc(F)cc4)C3=O)nc2c1`, the IC50 is 3.4 µM.

As to `C[C@H](c1ccc(F)cc1)N1C(=O)O[C@](Cc2ccccc2)(c2nc3cc(NS(C)(=O)=O)ccc3[nH]2)C1=O`, the half-inhibitory concentration (IC50) was 13 µM.

Tested on in another data set: not listed separately
As to the kind of experiment: Metabolic stability in human liver microsomes assessed as compound remaining at 1 uM after 0.5 hrs. It is filed as ADME. Particulars: read-out: Stability.
As for `C[C@H](c1ccc(F)cc1)N1C(=O)O[C@](Cc2ccccc2)(c2nc3c(NS(C)(=O)=O)cccc3[nH]2)C1=O`, the remaining at 0.5 h, 1 µM worked out at 46%.

Turning to `C[C@H](c1ccc(F)cc1)N1C(=O)O[C@](Cc2ccccc2)(c2nc3cc(Cl)ccc3[nH]2)C1=O`, the remaining at 0.5 h, 1 µM was 55%.

For `Cc1nocc1-c1ccc2[nH]c([C@@]3(Cc4ccccc4)OC(=O)N([C@H](C)c4ccc(F)cc4)C3=O)nc2c1`, the remaining at 0.5 h, 1 µM worked out at 27%.

As for `C[C@H](c1ccc(F)cc1)N1C(=O)O[C@](Cc2ccccc2)(c2nc3cc(NS(C)(=O)=O)ccc3[nH]2)C1=O`, the remaining at 0.5 h, 1 µM was 93%.

Tested on in a further data set: not listed separately
Kind of data set: Oral bioavailability in Wistar han rat at 2 mg/kg. It counts as ADME, organism-based. The following applies: in vivo. The method in brief: (§1)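 Wistar Han rats. IV dose 1 mg/kg in DMSO/PEG200/water (10:60:30), n=2. Oral dose 2 mg/kg in imwitor/tween (1:1) by gavage, n=3. Values are averages. Derived: F%, plasma clearance, Vdss, terminal half-life and oral AUC normalized to dose.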
The molecule `C[C@H](c1ccc(F)cc1)N1C(=O)O[C@](Cc2ccccc2)(c2nc3c(NS(C)(=O)=O)cccc3[nH]2)C1=O` returned a bioavailability of 15%.

As for `C[C@H](c1ccc(F)cc1)N1C(=O)O[C@](Cc2ccccc2)(c2nc3cc(Cl)ccc3[nH]2)C1=O`, the bioavailability was 15%.

As to `Cc1nocc1-c1ccc2[nH]c([C@@]3(Cc4ccccc4)OC(=O)N([C@H](C)c4ccc(F)cc4)C3=O)nc2c1`, the bioavailability came out at 54%.

`C[C@H](c1ccc(F)cc1)N1C(=O)O[C@](Cc2ccccc2)(c2nc3cc(NS(C)(=O)=O)ccc3[nH]2)C1=O` returned a bioavailability of 6%.

For the next data set, the system named is Rattus norvegicus. As to the kind of experiment: Dose normalized AUC in Wistar han rat at 2 mg/kg, po. It counts as ADME, organism-based. Particulars: in vivo. In outline:
as §1
For `C[C@H](c1ccc(F)cc1)N1C(=O)O[C@](Cc2ccccc2)(c2nc3c(NS(C)(=O)=O)cccc3[nH]2)C1=O`, the AUC/dose turned out to be 0.085 µM·kg·h/mg.

On to `C[C@H](c1ccc(F)cc1)N1C(=O)O[C@](Cc2ccccc2)(c2nc3cc(Cl)ccc3[nH]2)C1=O`, for which the AUC/dose worked out at 0.11 µM·kg·h/mg.

`Cc1nocc1-c1ccc2[nH]c([C@@]3(Cc4ccccc4)OC(=O)N([C@H](C)c4ccc(F)cc4)C3=O)nc2c1` showed an AUC/dose of 0.79 µM·kg·h/mg.

`C[C@H](c1ccc(F)cc1)N1C(=O)O[C@](Cc2ccccc2)(c2nc3cc(NS(C)(=O)=O)ccc3[nH]2)C1=O` showed an AUC/dose of 0.067 µM·kg·h/mg.
